Converted amounts (≈) assume the structure as drawn.
What was measured:
Rattus norvegicus [1] = assay: Diuretic activity was measured in saline (20mL/kg, po)-loaded rat as sodium output at 10 mg/kg dose po; format: functional, Urine
Outline: (§1)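 Male Sprague–Dawley rats, food withheld 18 h, saline-loaded (20 mL/kg po), then given compound orally as a suspension in 0.5% methyl cellulose; vehicle-dosed controls. Urine collected over 6 h for volume (mL/kg), Na+ and K+ output (μequiv/kg). n = 3 (n = 1 for some vehicle groups); means ± SEM, significance vs vehicle at p < 0.05 / p < 0.01.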

Rattus norvegicus [2] = assay: Diuretic activity was measured in saline (20mL/kg, po)-loaded rat as potassium output at 10 mg/kg dose po; format: functional, organism-based; design: dose 10 mg/kg; settings: Urine; outline: as §1
Rattus norvegicus [3] = assay: Diuretic activity was measured in saline (20mL/kg, po)-loaded rat as urine volume collected for 6 hr at 10 mg/kg dose po; format: functional; outline: as §1
[4] = Oral bioavailability in rat (fasted); format: ADME, organism-based; settings: in vivo
Outline: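 Fasted rats given a single oral dose of compound suspended in 0.5% methyl cellulose solution, 3.2 or 10 mg/kg depending on compound, n = 3–4 per group.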

[5] = solubility in water (ug/mL) at 37 degree C.; format: physicochemical; settings: read-out: S
Outline: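 Aqueous solubility measured in water at 37 °C; sodium salt form used for one compound.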

Adenosine receptor A1 [6] = molecular target: T1, Adenosine receptor A1 (Homo sapiens, UniProt P30542); assay: Adenosine A1 receptor binding using [3H]DPCPX in human cortical membranes; format: cell membranes
T1 sequence (P30542 whole entry): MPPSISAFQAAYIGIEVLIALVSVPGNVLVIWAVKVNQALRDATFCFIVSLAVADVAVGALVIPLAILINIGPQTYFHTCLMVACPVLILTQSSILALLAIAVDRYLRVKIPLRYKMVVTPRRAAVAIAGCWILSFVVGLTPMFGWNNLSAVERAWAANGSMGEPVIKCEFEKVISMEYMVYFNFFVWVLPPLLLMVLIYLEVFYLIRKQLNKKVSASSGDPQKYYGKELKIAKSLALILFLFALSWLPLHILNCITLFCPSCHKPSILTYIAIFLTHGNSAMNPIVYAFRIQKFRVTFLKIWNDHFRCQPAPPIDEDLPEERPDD

Adenosine receptor A1 [7] = molecular target: T2, Adenosine receptor A1 (Rattus norvegicus, UniProt P25099); assay: Adenosine A1 receptor binding using [3H][…] in rat cortical membranes; format: cell membranes
T2 sequence (P25099 whole entry): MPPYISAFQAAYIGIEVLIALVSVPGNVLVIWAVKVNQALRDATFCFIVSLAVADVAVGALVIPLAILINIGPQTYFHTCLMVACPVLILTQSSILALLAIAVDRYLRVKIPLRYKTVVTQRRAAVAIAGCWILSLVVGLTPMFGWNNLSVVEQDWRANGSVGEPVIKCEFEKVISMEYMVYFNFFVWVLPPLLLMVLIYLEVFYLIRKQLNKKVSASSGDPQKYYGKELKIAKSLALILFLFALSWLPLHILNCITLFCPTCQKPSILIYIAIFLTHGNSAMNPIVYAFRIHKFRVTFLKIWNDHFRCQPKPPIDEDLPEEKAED
Outline: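 Displacement of [3H]DPCPX binding in rat cortical membranes. Values are means ± 95% confidence limits from at least three independent experiments.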

Rattus norvegicus [8] = assay: Diuretic activity was measured in saline (20mL/kg, po)-loaded rat as sodium output at 0.32 mg/kg dose po; format: functional, Urine; outline: as §1
Rattus norvegicus [9] = assay: Diuretic activity was measured in saline (20mL/kg, po)-loaded rat as sodium output at 1 mg/kg dose po; format: functional, Urine; outline: as §1
Rattus norvegicus [10] = assay: Diuretic activity was measured in saline (20mL/kg, po)-loaded rat as sodium output at 3.2 mg/kg dose po; format: functional, Urine; outline: as §1
Rattus norvegicus [11] = assay: Diuretic activity was measured in saline (20mL/kg, po)-loaded rat as potassium output at 1 mg/kg dose po; format: functional, organism-based; design: dose 1 mg/kg; settings: Urine; outline: as §1
Rattus norvegicus [12] = assay: Diuretic activity was measured in saline (20mL/kg, po)-loaded rat as potassium output at 3.2 mg/kg dose po; format: functional, organism-based; design: dose 3.2 mg/kg; settings: Urine; outline: as §1
Rattus norvegicus [13] = assay: Diuretic activity was measured in saline (20mL/kg, po)-loaded rat as urine volume collected for 6 hr at 0.32 mg/kg dose po; format: functional; outline: as §1
Rattus norvegicus [14] = assay: Diuretic activity was measured in saline (20mL/kg, po)-loaded rat as urine volume collected for 6 h at 3.2 mg/kg dose po; format: functional; outline: as §1
Rattus norvegicus [15] = assay: Diuretic activity was measured in saline (20mL/kg, po)-loaded rat as urine volume collected for 6 hr at 1 mg/kg dose po; format: functional; outline: as §1
Adenosine A2 receptor = Adenosine A2 receptor (Rattus norvegicus, UniProt P29276+P30543); assay: Adenosine A2 receptor binding using [3H]CGS-21680 in rat striatal membranes; format: cell membranes, Striatum, Membrane
Outline: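 Radioligand displacement of [3H]CGS 21680 from rat striatal membranes. Values are means ± 95% confidence limits from at least three independent experiments.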

Adenosine receptor A1 [16] = molecular target: T2, Adenosine receptor A1; assay: Adenosine A1 receptor using [3H][…] in rat cortical membranes; format: cell membranes
Rattus norvegicus [17] = assay: Diuretic activity was measured in saline (20mL/kg, po)-loaded rat as sodium output at 0.032 mg/kg dose po; format: functional, Urine; outline: as §1
Rattus norvegicus [18] = assay: Diuretic activity was measured in saline (20mL/kg, po)-loaded rat as sodium output at 0.1 mg/kg dose po; format: functional, Urine; outline: as §1
Rattus norvegicus [19] = assay: Diuretic activity was measured in saline (20mL/kg, po)-loaded rat as urine volume collected for 6 hr at 0.032 mg/kg dose po; format: functional; outline: as §1
Rattus norvegicus [20] = assay: Diuretic activity was measured in saline (20mL/kg, po)-loaded rat as urine volume collected for 6 hr at 0.1 mg/kg dose po; format: functional; outline: as §1
[21] = molecular target: T3, Adenosine receptor A1 (Rattus norvegicus) (UniProt P25099)
T3 sequence (whole entry): T2 sequence (P25099 whole entry)

| Compound | Na (Rattus norvegicus [1]) | K (Rattus norvegicus [2]) | Urine volume (Rattus norvegicus [3]) | Na (Rattus norvegicus [9]) | K (Rattus norvegicus [11]) | other results |
| --- | --- | --- | --- | --- | --- | --- |
| O=c1ccc(-c2c(-c3ccccc3)nn3ccccc23)nn1CCCO | 5160 u equiv kg-1 | 964 u equiv kg-1 | 37.9 mL/kg |  |  |  |
| Oc1ccc(-c2c(-c3ccccc3)nn3ccccc23)nn1 | 4640 u equiv kg-1 | 826 u equiv kg-1 | 33.3 mL/kg |  |  |  |
| O=C(/C=C/c1c(-c2ccccc2)nn2ccccc12)N1CCCC[C@@H]1CCO [FK453] | 5820 u equiv kg-1 | 1070 u equiv kg-1 | 44.4 mL/kg | 3290 u equiv kg-1 | 833 u equiv kg-1 | bioavailability [4]: 8.8%; solubility [5]: 11.9 µg/mL (≈ 0.0317 mM); Ki (Adenosine receptor A1 [6]): 0.49 nM; Ki (Adenosine receptor A1 [7]): 0.49 nM; Na (Rattus norvegicus [8]): 2350 u equiv kg-1; Na (Rattus norvegicus [10]): 4110 u equiv kg-1; K (Rattus norvegicus [12]): 831 u equiv kg-1; Urine volume (Rattus norvegicus [13]): 18 mL/kg; Urine volume (Rattus norvegicus [14]): 31.9 mL/kg; Urine volume (Rattus norvegicus [15]): 24.6 mL/kg |
| Cn1nc(-c2c(-c3ccccc3)nn3ccccc23)ccc1=O | 4870 u equiv kg-1 | 891 u equiv kg-1 | 30 mL/kg |  |  |  |
| O=C(O)CCn1nc(-c2c(-c3ccccc3)nn3ccccc23)ccc1=O | 5260 u equiv kg-1 | 901 u equiv kg-1 | 31.4 mL/kg | 3350 u equiv kg-1 | 790 u equiv kg-1 | Na (Rattus norvegicus [10]): 4860 u equiv kg-1; K (Rattus norvegicus [12]): 904 u equiv kg-1; Urine volume (Rattus norvegicus [14]): 28.1 mL/kg; Urine volume (Rattus norvegicus [15]): 19.1 mL/kg |
| c1ccc(-c2nn3ccccc3c2-c2ccnnc2)cc1 | 5110 u equiv kg-1 | 907 u equiv kg-1 | 38 mL/kg | 2800 u equiv kg-1 | 569 u equiv kg-1 | Na (Rattus norvegicus [10]): 3770 u equiv kg-1; K (Rattus norvegicus [12]): 667 u equiv kg-1; Urine volume (Rattus norvegicus [14]): 29.5 mL/kg; Urine volume (Rattus norvegicus [15]): 23.8 mL/kg |
| O=C(O)CCCn1nc(-c2c(-c3ccccc3)nn3ccccc23)ccc1=O | 5680 u equiv kg-1 | 1150 u equiv kg-1 |  | 5260 u equiv kg-1 | 967 u equiv kg-1 | bioavailability [4]: 78%; solubility [5]: 10000 µg/mL (≈ 26.7 mM); Log Ki (Adenosine A2 receptor): -5.92; Ki (Adenosine receptor A1 [16]): 6.61 nM; Na (Rattus norvegicus [17]): 2390 u equiv kg-1; Na (Rattus norvegicus [18]): 3860 u equiv kg-1; Urine volume (Rattus norvegicus [19]): 15.6 mL/kg; Urine volume (Rattus norvegicus [20]): 26.4 mL/kg; UV (Rattus norvegicus [3]): 38.6 mL/kg; Urine volume [21]: 26.4 mL/kg |
| c1ccc(-c2nn3ccccc3c2-c2ccncc2)cc1 | 5110 u equiv kg-1 | 975 u equiv kg-1 | 34.2 mL/kg |  |  |  |
| O=c1ccc(-c2c(-c3ccccc3)nn3ccccc23)nn1CCO | 5930 u equiv kg-1 | 942 u equiv kg-1 | 40.4 mL/kg |  |  |  |
| O=C(O)CCCCn1nc(-c2c(-c3ccccc3)nn3ccccc23)ccc1=O | 4510 u equiv kg-1 | 977 u equiv kg-1 | 36.3 mL/kg |  |  |  |
| CCCn1nc(-c2c(-c3ccccc3)nn3ccccc23)ccc1=O | 5510 u equiv kg-1 | 972 u equiv kg-1 | 36.8 mL/kg |  |  |  |

From ChEMBL document CHEMBL1132594, “Discovery of 6-oxo-3-(2-phenylpyrazolo[1,5-a]pyridin-3-yl)-1(6H)- pyridazinebutanoic acid (FK 838): a novel non-xanthine adenosine A1 receptor antagonist with potent diuretic activity” (J Med Chem, 1999)
